The results in this text go back to ChEMBL document CHEMBL3407481, “Pyridine C-region analogs of 2-(3-fluoro-4-methylsulfonylaminophenyl)propanamides as potent TRPV1 antagonists” (Eur J Med Chem, 2015).

Experiment [1] concerns the target T1, Transient receptor potential cation channel subfamily V member 1 (Homo sapiens, UniProt Q8NER1). Nature of the experiment: Antagonist activity at human TRPV1 expressed in CHO cells assessed as inhibition of capsaicin-induced activity by FLIPR assay. Format: cell-based. Conditions: for pKi: read-out: Ki; call rule not given here.
Experiment [2] concerns the target T1, Transient receptor potential cation channel subfamily V member 1. In words: Antagonist activity at human TRPV1 expressed in CHO cells assessed as inhibition of N-arachidonoyl dopamine-induced activity by FLIPR assay. The experiment is classed as cell-based.
Experiment [3] deals with Mus musculus. Nature of the experiment: Inhibition in capsaicin-induced hypothermia in mouse compound dosed orally before capsaicin challenge measured 30 mins post capsaicin treatment. The experiment is classed as functional, organism-based.
Experiment [4] concerns Mus musculus. Nature of the experiment: Analgesic activity in mouse assessed as inhibition of formalin-induced response at 0.3 mg/kg, po. Format: functional. The procedure, abridged: (§1)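 Formalin test in mice after oral dosing. Values are tabulated as MPE and described as % inhibition of the nociceptive response.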
Experiment [5] relates to Mus musculus. In words: Inhibition in capsaicin-induced hypothermia in mouse at 0.1 mg/kg, po 15 min before capsaicin challenge measured 30 mins post capsaicin treatment. Format: functional.
The target in experiment [6] is T1, Transient receptor potential cation channel subfamily V member 1. In words: Antagonist activity at human TRPV1 expressed in CHO cells assessed as inhibition of heat at 45 degC-induced activity by FLIPR assay. The experiment is classed as cell-based.
Experiment [7] has as its system Mus musculus. Nature of the experiment: Analgesic activity in mouse assessed as inhibition of formalin-induced response at 1 mg/kg, po. The experiment is classed as functional. In a few lines:
as §1

For experiment [8], the system named is Mus musculus. In words: Inhibition in capsaicin-induced hypothermia in mouse at 0.3 mg/kg, po 15 min before capsaicin challenge measured 30 mins post capsaicin treatment. Format: functional.
Experiment [9] deals with Mus musculus. Nature of the experiment: Inhibition in capsaicin-induced hypothermia in mouse at 1 mg/kg, po 15 min before capsaicin challenge measured 30 mins post capsaicin treatment. Format: functional.
For experiment [10], the system named is Mus musculus. Nature of the experiment: Inhibition in capsaicin-induced hypothermia in mouse at 10 mg/kg, po 15 min before capsaicin challenge measured 30 mins post capsaicin treatment. Format: functional.
Experiment [11] relates to Mus musculus. In words: Analgesic activity in mouse assessed as inhibition of formalin-induced response at 0.1 mg/kg, po. The experiment is classed as functional. In a few lines: as §1
For experiment [12], the target named is T1, Transient receptor potential cation channel subfamily V member 1. Nature of the experiment: Antagonist activity at human TRPV1 expressed in CHO cells assessed as inhibition of pH-induced activity by FLIPR assay. The experiment is classed as cell-based.

pIC50, pKi: −log10 of the molar value.

T1 sequence (Q8NER1 whole entry): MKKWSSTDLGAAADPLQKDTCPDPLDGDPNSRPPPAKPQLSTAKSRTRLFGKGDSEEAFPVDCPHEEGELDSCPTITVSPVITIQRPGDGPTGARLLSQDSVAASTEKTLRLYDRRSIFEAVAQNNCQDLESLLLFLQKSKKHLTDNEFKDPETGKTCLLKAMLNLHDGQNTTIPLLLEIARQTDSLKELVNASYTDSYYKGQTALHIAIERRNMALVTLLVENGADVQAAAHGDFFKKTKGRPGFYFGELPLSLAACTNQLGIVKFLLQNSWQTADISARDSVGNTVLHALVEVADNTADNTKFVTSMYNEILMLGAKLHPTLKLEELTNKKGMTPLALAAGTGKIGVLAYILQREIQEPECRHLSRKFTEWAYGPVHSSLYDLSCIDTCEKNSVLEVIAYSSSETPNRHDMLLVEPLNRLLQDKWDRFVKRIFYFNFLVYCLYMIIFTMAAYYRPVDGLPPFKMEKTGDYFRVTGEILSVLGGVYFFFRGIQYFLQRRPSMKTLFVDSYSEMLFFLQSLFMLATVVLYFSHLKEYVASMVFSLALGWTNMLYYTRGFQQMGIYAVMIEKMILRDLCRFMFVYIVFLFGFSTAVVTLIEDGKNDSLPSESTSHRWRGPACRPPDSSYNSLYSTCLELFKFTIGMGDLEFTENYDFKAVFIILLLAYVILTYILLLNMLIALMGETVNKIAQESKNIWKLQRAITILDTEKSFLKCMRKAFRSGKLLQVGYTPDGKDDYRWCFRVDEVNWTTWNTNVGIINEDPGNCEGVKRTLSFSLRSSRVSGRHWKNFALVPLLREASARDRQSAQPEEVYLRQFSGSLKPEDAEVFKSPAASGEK

Usually pKi stands for the negative decadic logarithm of the Ki, by convention in mol/L. On to `CC(C(=O)NCc1ccc(C(F)(F)Cl)nc1SC1CCCCC1)c1ccc(NS(C)(=O)=O)c(F)c1` (stereo not drawn), for which, in experiment [1], the pKi is 8.52.
On to `CCCCCCOc1nc(C(F)(F)F)cc(C)c1CNC(=O)C(C)c1ccc(NS(C)(=O)=O)c(F)c1` (stereo not drawn), for which, in experiment [1], the pKi is 7.00.
In the case of `CC(C(=O)NCc1ncc(C(F)(F)F)cc1N1CCCCC1)c1ccc(NS(C)(=O)=O)c(F)c1` (stereo not drawn), in [1], the pKi was 7.54.
Still for that read-out and setting: in the case of `CC(C(=O)NCc1ccc(C(F)(F)Cl)nc1N1CCCCCC1)c1ccc(NS(C)(=O)=O)c(F)c1` (stereo not drawn) it was 9.30; in that of `CC1CCN(c2nc(-c3ccc(F)cc3)ccc2CNC(=O)C(C)c2ccc(NS(C)(=O)=O)c(F)c2)CC1` (stereo not drawn), 7.23.
As usually defined, the inhibition in vivo is the change of the read-out against control, counted positive when it falls. Read a low inhibition in vivo as a response near the control. Usually pIC50 stands for the negative decadic logarithm of the IC50, by convention in mol/L. For the molecule `CC(C(=O)NCc1ccc(C(F)(F)Cl)nc1OC1CCCC1)c1ccc(NS(C)(=O)=O)c(F)c1` (stereo not drawn), the pKi in experiment [2] is 10.40. Also, the inhibition result in [3] was “Dose-dependent effect”. The results for the MPE in experiment [4] and in experiment [7] were 29% and 15%, respectively. Besides, in [5], the inhibition in vivo at 0.1 mg/kg came to 23%. Also, in experiment [6], the pIC50 was 7.71. The molecule further registered an inhibition in vivo at 0.3 mg/kg in experiment [8] of 41%. Further, at 1 mg/kg the inhibition in vivo in experiment [9] was 60%. 10 mg/kg produced 92% inhibition in vivo in [10].
On to `CCCCOc1nc(C(F)(F)Cl)ccc1CNC(=O)C(C)c1ccc(NS(C)(=O)=O)c(F)c1` (stereo not drawn), for which the pKi is 10.70 in [2] and 9.52 in [1]. Also, the MPE in experiment [4] was found to be 73%; in [11], 56%. In addition, the pIC50 in experiment [6] was 8.15; in experiment [12], 8.08. This molecule also showed an inhibition in vivo at 0.3 mg/kg in experiment [8] of 43%.
On to `CC(C(=O)NCc1ncc(C(F)(F)F)cc1N1CCCC1)c1ccc(NS(C)(=O)=O)c(F)c1` (stereo not drawn), for which, in experiment [1] (cho), the Ki result is recorded as “Not Active”.
On to `CC1CCN(c2nc(C3CC3)ccc2CNC(=O)C(C)c2ccc(NS(C)(=O)=O)c(F)c2)CC1` (stereo not drawn), for which the pKi in experiment [1] is 9.05.
As to `CC(C(=O)NCc1ccc(C2CC2)nc1N1CCCCC1)c1ccc(NS(C)(=O)=O)c(F)c1` (stereo not drawn), the negative logarithm of the Ki (pKi) in experiment [1] is 8.96.
As to `CC1CCN(c2nc(C(F)(F)F)ccc2CNC(=O)C(C)c2ccc(NS(C)(=O)=O)c(F)c2)CC1` (stereo not drawn), the pKi in experiment [2] is 10.70. Also, the pIC50 in [12] is 7.80.
As for `CC(C(=O)NCc1ccc(C(F)(F)Cl)nc1N1CCCCC1)c1ccc(NS(C)(=O)=O)c(F)c1` (stereo not drawn), the pKi in experiment [1] was 8.89.
Still for that read-out and setting: in the case of `CC1CC(C)CN(c2nc(C(F)(F)Cl)ccc2CNC(=O)C(C)c2ccc(NS(C)(=O)=O)c(F)c2)C1` (mixture of isomers) it was 9.00.
